System: U2OS
Experiment: Multiplex assay against U2OS
Type: toxicity, cell-based
Conditions: human
How it was run: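 With compound added, live cells were imaged on a CQ1 microscope at 37°C and 5% CO2; staining with Hoechst33342, BioTracker Green Microtubule Cytoskeleton Dye, MitoTracker Red and Annexin V Alexa Fluor 680 had been done at seeding. The CellPathfinder machine-learning gating scheme split cells into Hoechst high-intensity objects or normal cells, normal cells into healthy, pyknosed or fragmented nuclei, and pyknosed cells into mitotic or apoptotic. The tubulin, mitochondrial-mass and membrane-permeability phenotypes are per cents of healthy-nucleus cells.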

[1] = 12 h, 1 µM, compound concentration 1 uM, replicate 1
[2] = 12 h, 1 µM, compound concentration 1 uM, replicate 2
[3] = 12 h, 10 µM, compound concentration 10 uM, replicate 1
[4] = 12 h, 10 µM, compound concentration 10 uM, replicate 2
[5] = 24 h, 1 µM, compound concentration 1 uM, replicate 1
[6] = 24 h, 1 µM, compound concentration 1 uM, replicate 2
[7] = 24 h, 10 µM, compound concentration 10 uM, replicate 1
[8] = 24 h, 10 µM, compound concentration 10 uM, replicate 2
[9] = 48 h, 1 µM, compound concentration 1 uM, replicate 1
[10] = 48 h, 1 µM, compound concentration 1 uM, replicate 2
[11] = 48 h, 10 µM, compound concentration 10 uM, replicate 1
[12] = 48 h, 10 µM, compound concentration 10 uM, replicate 2

How did the “Population Apoptotic (%)” value [1] turn out when `COc1cccc([C@@H](C)NCCCc2ccccc2Cl)c1.Cl` [TECALCET HYDROCHLORIDE] was run?
The value was 50%.

What about the “Population Fragmented Nuclei (%)” value [1] of the same compound?
Its value is 22%.

What about the “Population Healthy Nuclei (%)” value [1] of the same compound?
The value was 72%.

What about the “Population Hoechst High Intensity Objects (%)” value [1] of the same compound?
Its value is 32%.

What about the “Population Membrane Permeable-Phenotype (%)” value [1] of the same compound?
Its value is 3%.

And the “Population Mitochondria Different-Phenotype (%)” value [1]?
Its value is 34%.

What about the “Population Mitotic Cells (%)” value [1] of the same compound?
The value was 50%.

And the “Population Normal (%)” value [1]?
The value was 67%.

What about the “Population Pyknosed Nuclei (%)” value [1] of the same compound?
The value was 5%.

And the “Population Tubulin-Different-Phenotype (%)” value [1]?
The value was 30%.

And the “Total Cell Count” value [1]?
The value was 188.

What about the “Population Apoptotic (%)” value [2] of the same compound?
Its value is 16%.

What about the “Population Fragmented Nuclei (%)” value [2] of the same compound?
Its value is 10%.

And the “Population Healthy Nuclei (%)” value [2]?
The value was 81%.

What about the “Population Hoechst High Intensity Objects (%)” value [2] of the same compound?
The value was 10%.

And the “Population Membrane Permeable-Phenotype (%)” value [2]?
Its value is 6%.

What about the “Population Mitochondria Different-Phenotype (%)” value [2] of the same compound?
The value was 20%.

And the “Population Mitotic Cells (%)” value [2]?
The value was 83%.

And the “Population Normal (%)” value [2]?
Its value is 89%.

And the “Population Pyknosed Nuclei (%)” value [2]?
Its value is 8%.

What about the “Population Tubulin-Different-Phenotype (%)” value [2] of the same compound?
Its value is 18%.

What about the “Total Cell Count” value [2] of the same compound?
The value was 70.

And the “Population Apoptotic (%)” value [3]?
Its value is 62%.

What about the “Population Fragmented Nuclei (%)” value [3] of the same compound?
The value was 11%.

What about the “Population Healthy Nuclei (%)” value [3] of the same compound?
Its value is 64%.

And the “Population Hoechst High Intensity Objects (%)” value [3]?
Its value is 8%.

What about the “Population Membrane Permeable-Phenotype (%)” value [3] of the same compound?
The value was 6%.

And the “Population Mitochondria Different-Phenotype (%)” value [3]?
The value was 86%.

What about the “Population Mitotic Cells (%)” value [3] of the same compound?
Its value is 37%.

What about the “Population Normal (%)” value [3] of the same compound?
Its value is 91%.

And the “Population Pyknosed Nuclei (%)” value [3]?
The value was 23%.

What about the “Population Tubulin-Different-Phenotype (%)” value [3] of the same compound?
Its value is 90%.

What about the “Total Cell Count” value [3] of the same compound?
Its value is 53.

What about the “Population Apoptotic (%)” value [4] of the same compound?
Its value is 41%.

What about the “Population Fragmented Nuclei (%)” value [4] of the same compound?
The value was 7%.

What about the “Population Healthy Nuclei (%)” value [4] of the same compound?
Its value is 75%.

What about the “Population Hoechst High Intensity Objects (%)” value [4] of the same compound?
The value was 5%.

And the “Population Membrane Permeable-Phenotype (%)” value [4]?
The value was 18%.

What about the “Population Mitochondria Different-Phenotype (%)” value [4] of the same compound?
Its value is 90%.

And the “Population Mitotic Cells (%)” value [4]?
The value was 58%.

What about the “Population Normal (%)” value [4] of the same compound?
The value was 94%.

And the “Population Pyknosed Nuclei (%)” value [4]?
The value was 17%.

What about the “Population Tubulin-Different-Phenotype (%)” value [4] of the same compound?
Its value is 96%.

And the “Total Cell Count” value [4]?
Its value is 83.

What about the “Population Apoptotic (%)” value [5] of the same compound?
Its value is 44%.

And the “Population Fragmented Nuclei (%)” value [5]?
Its value is 22%.

What about the “Population Healthy Nuclei (%)” value [5] of the same compound?
Its value is 57%.

What about the “Population Hoechst High Intensity Objects (%)” value [5] of the same compound?
The value was 26%.

What about the “Population Membrane Permeable-Phenotype (%)” value [5] of the same compound?
The value was 3%.

What about the “Population Mitochondria Different-Phenotype (%)” value [5] of the same compound?
Its value is 30%.

And the “Population Mitotic Cells (%)” value [5]?
The value was 55%.

What about the “Population Normal (%)” value [5] of the same compound?
Its value is 73%.

What about the “Population Pyknosed Nuclei (%)” value [5] of the same compound?
Its value is 20%.

What about the “Population Tubulin-Different-Phenotype (%)” value [5] of the same compound?
The value was 19%.

What about the “Total Cell Count” value [5] of the same compound?
The value was 239.

What about the “Population Apoptotic (%)” value [6] of the same compound?
Its value is 77%.

What about the “Population Fragmented Nuclei (%)” value [6] of the same compound?
The value was 8%.

And the “Population Healthy Nuclei (%)” value [6]?
The value was 80%.

And the “Population Hoechst High Intensity Objects (%)” value [6]?
The value was 8%.

What about the “Population Membrane Permeable-Phenotype (%)” value [6] of the same compound?
Its value is 6%.

And the “Population Mitochondria Different-Phenotype (%)” value [6]?
Its value is 6%.

And the “Population Mitotic Cells (%)” value [6]?
Its value is 22%.

And the “Population Normal (%)” value [6]?
Its value is 91%.

And the “Population Pyknosed Nuclei (%)” value [6]?
Its value is 10%.

What about the “Population Tubulin-Different-Phenotype (%)” value [6] of the same compound?
Its value is 12%.

What about the “Total Cell Count” value [6] of the same compound?
Its value is 95.

What about the “Population Apoptotic (%)” value [7] of the same compound?
Its value is 50%.

And the “Population Fragmented Nuclei (%)” value [7]?
The value was 12%.

What about the “Population Healthy Nuclei (%)” value [7] of the same compound?
Its value is 63%.

What about the “Population Hoechst High Intensity Objects (%)” value [7] of the same compound?
The value was 12%.

What about the “Population Membrane Permeable-Phenotype (%)” value [7] of the same compound?
The value was 10%.

And the “Population Mitochondria Different-Phenotype (%)” value [7]?
Its value is 81%.

And the “Population Mitotic Cells (%)” value [7]?
Its value is 50%.

What about the “Population Normal (%)” value [7] of the same compound?
Its value is 87%.

What about the “Population Pyknosed Nuclei (%)” value [7] of the same compound?
The value was 23%.

And the “Population Tubulin-Different-Phenotype (%)” value [7]?
Its value is 79%.

And the “Total Cell Count” value [7]?
The value was 61.

What about the “Population Apoptotic (%)” value [8] of the same compound?
Its value is 35%.

What about the “Population Fragmented Nuclei (%)” value [8] of the same compound?
The value was 8%.

What about the “Population Healthy Nuclei (%)” value [8] of the same compound?
The value was 70%.

And the “Population Hoechst High Intensity Objects (%)” value [8]?
Its value is 8%.

What about the “Population Membrane Permeable-Phenotype (%)” value [8] of the same compound?
Its value is 24%.

What about the “Population Mitochondria Different-Phenotype (%)” value [8] of the same compound?
Its value is 91%.

And the “Population Mitotic Cells (%)” value [8]?
The value was 64%.

What about the “Population Normal (%)” value [8] of the same compound?
Its value is 91%.

What about the “Population Pyknosed Nuclei (%)” value [8] of the same compound?
Its value is 20%.

And the “Population Tubulin-Different-Phenotype (%)” value [8]?
The value was 92%.

And the “Total Cell Count” value [8]?
The value was 97.

And the “Population Apoptotic (%)” value [9]?
Its value is 83%.

And the “Population Fragmented Nuclei (%)” value [9]?
Its value is 29%.

And the “Population Healthy Nuclei (%)” value [9]?
The value was 60%.

And the “Population Hoechst High Intensity Objects (%)” value [9]?
The value was 20%.

And the “Population Membrane Permeable-Phenotype (%)” value [9]?
Its value is 8%.

And the “Population Mitochondria Different-Phenotype (%)” value [9]?
The value was 34%.

And the “Population Mitotic Cells (%)” value [9]?
Its value is 16%.

And the “Population Normal (%)” value [9]?
The value was 79%.

What about the “Population Pyknosed Nuclei (%)” value [9] of the same compound?
Its value is 10%.

And the “Population Tubulin-Different-Phenotype (%)” value [9]?
The value was 14%.

What about the “Total Cell Count” value [9] of the same compound?
Its value is 378.

And the “Population Apoptotic (%)” value [10]?
Its value is 63%.

What about the “Population Fragmented Nuclei (%)” value [10] of the same compound?
The value was 6%.

What about the “Population Healthy Nuclei (%)” value [10] of the same compound?
The value was 84%.

And the “Population Hoechst High Intensity Objects (%)” value [10]?
Its value is 7%.

And the “Population Membrane Permeable-Phenotype (%)” value [10]?
The value was 12%.

And the “Population Mitochondria Different-Phenotype (%)” value [10]?
The value was 15%.

And the “Population Mitotic Cells (%)” value [10]?
Its value is 36%.

What about the “Population Normal (%)” value [10] of the same compound?
Its value is 92%.

What about the “Population Pyknosed Nuclei (%)” value [10] of the same compound?
Its value is 9%.

What about the “Population Tubulin-Different-Phenotype (%)” value [10] of the same compound?
The value was 18%.

What about the “Total Cell Count” value [10] of the same compound?
The value was 153.

And the “Population Apoptotic (%)” value [11]?
The value was 77%.

What about the “Population Fragmented Nuclei (%)” value [11] of the same compound?
The value was 18%.

What about the “Population Healthy Nuclei (%)” value [11] of the same compound?
Its value is 54%.

And the “Population Hoechst High Intensity Objects (%)” value [11]?
Its value is 11%.

What about the “Population Membrane Permeable-Phenotype (%)” value [11] of the same compound?
The value was 7%.

What about the “Population Mitochondria Different-Phenotype (%)” value [11] of the same compound?
The value was 55%.

And the “Population Mitotic Cells (%)” value [11]?
Its value is 22%.

And the “Population Normal (%)” value [11]?
The value was 88%.

What about the “Population Pyknosed Nuclei (%)” value [11] of the same compound?
The value was 27%.

And the “Population Tubulin-Different-Phenotype (%)” value [11]?
The value was 62%.

And the “Total Cell Count” value [11]?
Its value is 73.

What about the “Population Apoptotic (%)” value [12] of the same compound?
The value was 54%.

What about the “Population Fragmented Nuclei (%)” value [12] of the same compound?
The value was 10%.

What about the “Population Healthy Nuclei (%)” value [12] of the same compound?
The value was 60%.

What about the “Population Hoechst High Intensity Objects (%)” value [12] of the same compound?
Its value is 4%.

What about the “Population Membrane Permeable-Phenotype (%)” value [12] of the same compound?
The value was 36%.

And the “Population Mitochondria Different-Phenotype (%)” value [12]?
The value was 82%.

And the “Population Mitotic Cells (%)” value [12]?
Its value is 45%.

And the “Population Normal (%)” value [12]?
Its value is 95%.

What about the “Population Pyknosed Nuclei (%)” value [12] of the same compound?
The value was 29%.

What about the “Population Tubulin-Different-Phenotype (%)” value [12] of the same compound?
The value was 73%.

What about the “Total Cell Count” value [12] of the same compound?
Its value is 130.

Source: ChEMBL document CHEMBL4689842, “EUbOPEN Chemogenomics Library wave 1” (2021)
